Data reported in ChEMBL document CHEMBL4627325, “Rational modifications, synthesis and biological evaluation of new potential antivirals for RSV designed to target the M2-1 protein” (Bioorg Med Chem, 2020).

Assays:
[1] = Cytotoxicity against human Hep2 cells assessed as reduction in cell viability measured after 5 days by MTS assay; type: cell-based; settings: HEp-2 cells
Procedure, shortened: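 Uninfected HEp-2 cultures set up as for the antiviral assay (5×10^3 cells/well, DMEM with 2% FBS and 1% NEAA, 37°C, 5% CO₂) and treated with serial 1:2 compound dilutions; metabolic activity quantified at day 5 by MTS readout to give CC₅₀; mean of ≥2 independent experiments.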

Human orthopneumovirus [2] = experiment: Antiviral activity against Respiratory syncytial virus B infected in Hep2 cells assessed as reduction in virus-induced cytopathic effect after 5 days by microscopic analysis; type: functional, organism-based; settings: HEp-2, 120 h
Procedure, shortened: (§1)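 HEp-2 cells seeded 5×10^3/well in DMEM with 2% heat-inactivated FBS and 1% NEAA, 37°C, 5% CO₂; next day medium replaced with 1:2 serial dilutions of compound (eight concentrations, 0.7-100 μM) and infected with RSV-A Long or RSV-B Wash at moi 0.01 CCID₅₀/cell. CPE scored microscopically (0–5) at day 5; EC₅₀ by logarithmic interpolation as 50% protection; mean of ≥2 independent experiments.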

Human orthopneumovirus [3] = experiment: Antiviral activity against Respiratory syncytial virus A strain Long infected in Hep2 cells assessed as reduction in virus-induced cytopathic effect after 5 days by microscopic analysis; type: functional, organism-based; settings: HEp-2, 120 h; procedure, shortened: as §1

SMILES	CC50 at 120 h [1] [µM]	EC50 (Human orthopneumovirus [2]) [µM]	EC50 (Human orthopneumovirus [3]) [µM]
S=C(SCc1nc2ccccc2s1)N1CCN(c2ccccc2)CC1	> 100	1.3	4.4
Nc1ccn([C@@H]2O[C@@](CO)(CCl)[C@@H](O)[C@H]2F)c(=O)n1 [ALS-8112]	> 100	2.6	2.6
S=C(SCc1nc2ccccc2s1)N1CCN(CCc2ccccc2)CC1	> 100		7.7
Cc1cc(C)c(CN2CCN(C(=S)SCc3nc4ccccc4s3)CC2)c(C)c1	> 100	20.6	42.2
Cc1cccc(CN2CCN(C(=S)SCc3nc4ccccc4s3)CC2)c1	> 100	3	11.8
S=C(SCc1nc2ccccc2s1)N1CCN(Cc2ccccc2)CC1	> 100	3.9	8.3
Cc1ccccc1CN1CCN(C(=S)SCc2nc3ccccc3s2)CC1	> 100	20.6	10.4
Fc1ccc(CN2CCN(C(=S)SCc3nc4ccccc4s3)CC2)cc1	> 100	2.5	4.4
FC(F)(F)c1ccc(CN2CCN(C(=S)SCc3nc4ccccc4s3)CC2)cc1	> 100		3.31
COc1ccc(CN2CCN(C(=S)SCc3nc4ccccc4s3)CC2)cc1	> 100	3	
COC(=O)c1ccc(CN2CCN(C(=S)SCc3nc4ccccc4s3)CC2)cc1	> 100	3.9	14.8
CC(C)(C)c1ccc(CN2CCN(C(=S)SCc3nc4ccccc4s3)CC2)cc1	71.7	2.2	
CCOC(=O)c1ccc(CN2CCN(C(=S)SCc3nc4ccccc4s3)CC2)cc1	> 100	4	40.8
FC(F)(F)c1cccc(CN2CCN(C(=S)SCc3nc4ccccc4s3)CC2)c1	> 100	3.8	3.3
Cc1ccc(CN2CCN(C(=S)SCc3nc4ccccc4s3)CC2)cc1	> 100	1.32	
Cc1ccc(CN2CCN(C(=S)SCc3nc4ccccc4s3)CC2)c(C)c1	> 100		4.97
O=C(c1ccccc1)N1CCN(C(=S)SCc2nc3ccccc3s2)CC1	45	24.8	44.1
O=S(=O)(c1ccccc1)N1CCN(C(=S)SCc2nc3ccccc3s2)CC1	> 100	12.5	35.3
